# Activity calls are given as the source filed them. No cut-off for these calls is given here.
# What was measured:
# [1] = biological target: CCR5/mu opioid receptor complex (Homo sapiens) (UniProt P51681+P35372); conditions: 100 nM
# [2] = biological target: C-C chemokine receptor type 5 (Macaca mulatta, UniProt P61813); assay: Displacement of [125I]-MIP-1alpha from CCR5 in rhesus monkey Chem-1 cell membranes after 120 mins by liquid scintillation counting analysis
# [3] = biological target: T1, C-C chemokine receptor type 5 (Homo sapiens, UniProt P51681); assay: Antagonist activity at CCR5 in Gqi5 transfected human MOLT4 cells assessed as inhibition of RANTES-stimulated Ca2+ influx preincubated for 15 mins followed by […]; format: functional, cell-based, MOLT-4
# Summary of the method: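 CCR5-MOLT-4 cells transfected with chimeric […]. Inhibition of RANTES-stimulated Ca2+ flux was measured. IC50 is the mean ± S.E.M. of three independent experiments.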
# Target sequence in this assay (P51681 whole entry): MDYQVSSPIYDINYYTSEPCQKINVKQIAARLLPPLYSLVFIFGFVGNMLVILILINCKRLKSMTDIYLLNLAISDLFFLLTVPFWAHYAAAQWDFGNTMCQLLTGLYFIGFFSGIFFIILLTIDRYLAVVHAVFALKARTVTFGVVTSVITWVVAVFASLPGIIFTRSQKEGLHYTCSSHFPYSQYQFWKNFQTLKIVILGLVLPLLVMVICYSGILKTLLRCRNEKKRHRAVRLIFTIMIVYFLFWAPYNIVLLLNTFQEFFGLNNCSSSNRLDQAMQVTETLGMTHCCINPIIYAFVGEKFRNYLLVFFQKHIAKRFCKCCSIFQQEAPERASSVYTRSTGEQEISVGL
# [4] = Cytotoxicity against human astrocytes assessed as cell viability at 100 nM by AOPI staining-based fluorescence assay; conditions: astrocyte, 0.1 µM
# Summary of the method: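 Astroglial cell viability after exposure at 100 nM, assessed by dual green/red fluorescence labeling with AOPI.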
# Mu-type opioid receptor [5] = biological target: T2, Mu-type opioid receptor (Homo sapiens, UniProt P35372); assay: Agonist activity at human mu opioid receptor expressed in Gqi5 transfected CHO cells after 15 mins; format: cell-based
# T2 sequence (P35372 whole entry): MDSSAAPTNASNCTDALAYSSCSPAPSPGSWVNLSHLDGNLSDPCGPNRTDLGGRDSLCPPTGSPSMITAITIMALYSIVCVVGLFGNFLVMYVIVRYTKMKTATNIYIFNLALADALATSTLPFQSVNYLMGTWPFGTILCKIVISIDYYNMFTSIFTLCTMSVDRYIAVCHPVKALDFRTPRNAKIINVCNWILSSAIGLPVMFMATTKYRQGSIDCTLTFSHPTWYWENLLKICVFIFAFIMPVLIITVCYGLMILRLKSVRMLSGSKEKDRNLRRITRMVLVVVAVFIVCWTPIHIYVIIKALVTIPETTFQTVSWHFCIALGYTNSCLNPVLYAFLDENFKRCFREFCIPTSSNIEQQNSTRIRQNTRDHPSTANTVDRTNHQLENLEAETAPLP
# Summary of the method: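 hMOR-expressing CHO cells transfected with chimeric […] were tested for direct Ca2+ mobilization (agonist mode).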
# [6] = biological target: T1, C-C chemokine receptor type 5; assay: Agonist activity at CCR5 in Gqi5 transfected human MOLT4 cells after 15 mins; format: cell-based; conditions: MOLT-4
# Summary of the method: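 Ca2+ mobilization, agonist mode, in CCR5-MOLT-4 cells transfected with chimeric […]. Intracellular Ca2+ flux was read directly, with no agonist challenge.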
# Target sequence in this assay (P51681 whole entry, looked up): as the sequence (P51681 whole entry) above
# Mu-type opioid receptor [7] = biological target: T2, Mu-type opioid receptor; assay: Displacement of [3H]-naloxone from human mu opioid receptor expressed in CHO cells after 1 hr; format: cell-based
# Summary of the method: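 Competitive binding in hMOR-expressing CHO cells with [3H]naloxone as radioligand. Ki is the mean ± S.E.M. of three independent experiments.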
# Mu-type opioid receptor [8] = biological target: T2, Mu-type opioid receptor; assay: Antagonist activity at human mu opioid receptor expressed in Gqi5 transfected CHO cells assessed as inhibition of DAMGO-stimulated Ca2+ influx preincubated for 15 mins followed by DAMGO challenge; format: functional, cell-based
# Summary of the method: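 hMOR-CHO cells transfected with chimeric […]. Inhibition of DAMGO-stimulated Ca2+ flux was measured. IC50 is the mean ± S.E.M. of three independent experiments.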
# Homo sapiens = species: Homo sapiens; assay: Binding affinity to CCR5/MOR in human astrocytes assessed as inhibition of R5 HIV-1 SF162 infection by measuring Tat protein expression at 1.5 uM preincubated for 30 to 60 mins followed by viral infection measured after 18 hrs by luciferase reporter gene assay; format: cell-based
# Summary of the method: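 Human astrocytes infected with R5 HIV-1 SF162. Infectivity was read as relative Tat protein expression by luciferase-based assay at 18 h post-infection. Tested at 1.5 μM after an initial dose-response study. Values are from three independent experiments, compared against uninfected and infected controls.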
# Sequence of CCR5/mu opioid receptor complex (Homo sapiens) (P35372 whole entry, looked up): as the sequence (P35372 whole entry) above
# Sequence of CCR5/mu opioid receptor complex (Homo sapiens) (P51681 whole entry, looked up): as the sequence (P51681 whole entry) above
smiles,measurement,setting,value
Cc1nnc(C(C)C)n1[C@H]1C[C@H]2CC[C@@H](C1)N2CC[C@H](NC(=O)C1CCC(F)(F)CC1)c1ccccc1,inhibition,[1],Active
Cc1nnc(C(C)C)n1C1CC2CCC(C1)N2CC[C@H](NC(=O)C1CCC(F)(F)CC1)c1ccc(N)cc1 (some centres undefined),Ki,[2],15.3 nM
same,IC50,[3],14.2 nM
CNC(=O)COCC(=O)NCCCCCCCNC(=O)COCC(=O)Nc1ccc([C@H](CCN2C3CCC2CC(n2c(C)nnc2C(C)C)C3)NC(=O)C2CCC(F)(F)CC2)cc1 (some centres undefined),Ki,[2],151 nM
same,IC50,[3],622 nM
Cc1nnc(C(C)C)n1C1CC2CCC(C1)N2CC[C@H](NC(=O)C1CCC(F)(F)CC1)c1ccc(NC(=O)COCC(=O)NCCCCCCCNC(=O)COCC(=O)N[C@@H]2CC[C@@]3(O)[C@H]4Cc5ccc(O)c6c5[C@@]3(CCN4CC3CC3)[C@H]2O6)cc1 (some centres undefined),Activity,[4],Non-toxic
same,Activity,Mu-type opioid receptor [5],inactive
same,Activity,[6],inactive
Cc1nnc(C(C)C)n1C1CC2CCC(C1)N2CC[C@H](NC(=O)C1CCC(F)(F)CC1)c1ccc(NC(=O)OC(C)(C)C)cc1 (some centres undefined),IC50,[3],1570 nM
CNC(=O)COCC(=O)Nc1ccc([C@H](CCN2C3CCC2CC(n2c(C)nnc2C(C)C)C3)NC(=O)C2CCC(F)(F)CC2)cc1 (some centres undefined),IC50,[3],7910 nM
CNC(=O)COCC(=O)NCCCCCCCNC(=O)COCC(=O)N[C@@H]1CC[C@@]2(O)[C@H]3Cc4ccc(O)c5c4[C@@]2(CCN3CC2CC2)[C@H]1O5,Activity,Mu-type opioid receptor [5],inactive
same,Ki,Mu-type opioid receptor [7],9.2 nM
same,IC50,Mu-type opioid receptor [8],37.8 nM
O=C1CC[C@@]2(O)[C@H]3Cc4ccc(O)c5c4[C@@]2(CCN3CC2CC2)[C@H]1O5,inhibition,Homo sapiens,inactive
